pIC50: −log10 of the molar value. ≈ marks a conversion by molar mass, not a printed value.
Tests used:
[1] = Drug uptake in BALB/c mouse plasma at 20 mg/kg, po as 50%% cyclodextrin formulation measured after 0.75 hrs by LC-MS method; format: ADME, organism-based
Summary of the method: (§1)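 BALB/c mice dosed either free (8% DMSO; 1 mg/kg IV or 20 mg/kg oral), or 20 mg/kg oral in 50% w/v hydroxypropyl-β-cyclodextrin, or 20 mg/kg oral in 25% cyclodextrins plus 50% PEG 400. Serial submandibular blood samples stored at -20°C. Plasma measured by isocratic LC-MS (acetonitrile:water 80:20, 0.2 ml/min), quantifier transition m/z 315.0>161.0.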

[2] = Drug uptake in BALB/c mouse plasma at 20 mg/kg, po as cyclodextrin/PEG400 formulation measured after 0.25 hrs by LC-MS method; format: ADME, organism-based; summary of the method: as §1
[3] = Half-life in BALB/c mouse at 20 mg/kg, po by LC-MS method; format: ADME, organism-based; conditions: in vivo; summary of the method: as §1
[4] = Cytotoxicity against human […] cells assessed as cell growth by Cell titer-Glo assay; format: cell-based; conditions: WI-38 cells
Summary of the method: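 A549 and WI-38 cells grown in DMEM with 10% v/v FCS, streptomycin 100 µg/ml and penicillin G 100 U/ml. Cell number read as cellular ATP by CellTiter-Glo luminescence. Growth 60–100% scored non-cytotoxic, 0–60% cytostatic, below 0 cytotoxic.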

[5] = Drug uptake in BALB/c mouse plasma at 20 mg/kg, po as 50% cyclodextrin formulation measured after 1 hr by LC-MS method; format: ADME, organism-based; summary of the method: as §1
CYP2C19 = CYP2C19 (Homo sapiens, UniProt P33261); experiment: Inhibition of human CYP2C19 expressed in baculovirus-infected insect cells at 10 uM using Luciferin-H EGE as substrate in presence of NADPH by P450-Glo luminescence assay relative to control; format: ADME; conditions: probe Luciferin-H EGE
Sequence of CYP2C19 (P33261 whole entry): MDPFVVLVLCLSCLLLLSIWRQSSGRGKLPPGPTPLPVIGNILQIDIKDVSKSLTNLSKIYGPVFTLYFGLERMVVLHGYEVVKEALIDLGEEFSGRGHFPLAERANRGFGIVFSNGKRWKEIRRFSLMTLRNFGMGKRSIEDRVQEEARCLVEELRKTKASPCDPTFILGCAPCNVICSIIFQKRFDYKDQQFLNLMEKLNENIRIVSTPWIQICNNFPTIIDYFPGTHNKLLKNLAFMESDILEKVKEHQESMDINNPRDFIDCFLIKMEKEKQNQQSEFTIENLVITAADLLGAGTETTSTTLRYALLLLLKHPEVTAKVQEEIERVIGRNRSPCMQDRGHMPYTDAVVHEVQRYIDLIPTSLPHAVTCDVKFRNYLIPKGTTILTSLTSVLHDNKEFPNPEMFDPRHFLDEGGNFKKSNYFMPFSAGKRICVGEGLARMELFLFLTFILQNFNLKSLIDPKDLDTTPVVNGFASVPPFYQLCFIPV
Summary of the method: (§2)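 CYP enzymes as microsomal preparations from baculovirus-infected insect cells, run on the P450-Glo luminogenic substrate platform. A fall in light output indicates inhibition.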

[6] = Solubility of the compound in phosphate buffered saline with 50% DMSO measured after 18 hrs by UV-vis spectroscopic method; format: physicochemical
Summary of the method: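 Saturated suspensions prepared at 100 µM in water, 100 µM in PBS, 200 µM in PBS + 10% DMSO and 10 mM in PBS + 50% DMSO. Held 18 h at 25°C, passed through a 0.2 µm filter, then quantified by UV-Vis absorbance at 312 nm using the calculated extinction coefficient.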

[7] = Drug uptake in BALB/c mouse plasma at 1 mg/kg, iv measured after 45 mins by LC-MS method; format: ADME, organism-based; summary of the method: as §1
CYP3A4 = CYP3A4 (Homo sapiens, UniProt P08684); experiment: Inhibition of human CYP3A4 expressed in baculovirus-infected insect cells at 10 uM using Luciferin-PFBE as substrate in presence of NADPH by P450-Glo luminescence assay relative to control; format: ADME; conditions: probe Luciferin-PFBE
Sequence of CYP3A4 (P08684 whole entry): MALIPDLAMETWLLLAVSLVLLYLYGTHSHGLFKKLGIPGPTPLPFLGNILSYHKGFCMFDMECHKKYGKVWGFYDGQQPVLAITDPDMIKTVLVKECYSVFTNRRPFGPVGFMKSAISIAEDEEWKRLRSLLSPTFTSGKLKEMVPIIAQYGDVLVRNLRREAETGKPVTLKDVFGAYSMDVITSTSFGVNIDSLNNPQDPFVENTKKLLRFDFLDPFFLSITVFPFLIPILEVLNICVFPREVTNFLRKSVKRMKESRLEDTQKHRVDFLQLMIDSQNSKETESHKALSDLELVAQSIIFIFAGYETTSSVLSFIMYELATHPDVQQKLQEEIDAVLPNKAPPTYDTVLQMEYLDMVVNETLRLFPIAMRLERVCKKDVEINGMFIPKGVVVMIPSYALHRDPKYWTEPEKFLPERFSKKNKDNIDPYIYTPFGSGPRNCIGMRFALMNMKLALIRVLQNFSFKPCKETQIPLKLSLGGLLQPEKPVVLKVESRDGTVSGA

Trypanosoma cruzi = experiment: Anti-parasitic activity against Trypanosoma cruzi Y promastigotes infected in HG39 cells at 10 uM by qPCR analysis relative to control; format: functional, cell-based; conditions: in the assay text read “trypomastigotes” for “promastigotes”
Summary of the method: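 Confluent HG39 cells (3 x 10^6 per well) infected at a 1:1 ratio with blood-derived T. cruzi Y strain trypomastigotes. Growth inhibition was read as parasite gDNA by TaqMan probe-based quantitative real-time PCR.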

[8] = Mitochondrial toxicity in human 786-O cells by mitotracker red chloromethyl-Xrosamine staining based-uptake method; format: cell-based, 786-0
Summary of the method: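 786-O renal carcinoma cells kept in RPMI-1640 with 2 mM glutamine, 10% v/v FCS, streptomycin 100 µg/ml and penicillin G 100 U/ml. Mitochondrial toxicity monitored by MitoTracker Red CMXRos uptake with high-content imaging.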

[9] = Drug uptake in BALB/c mouse plasma at 20 mg/kg, po as 50% cyclodextrin formulation measured after 24 hrs by LC-MS method; format: ADME, organism-based; summary of the method: as §1
Cytochrome P450 2C19 = Cytochrome P450 2C19 (Homo sapiens, UniProt P33261); experiment: Inhibition of human CYP2C19 expressed in baculovirus-infected insect cells using Luciferin-H EGE as substrate in presence of NADPH by P450-Glo luminescence assay; format: ADME; summary of the method: as §2
Sequence of Cytochrome P450 2C19 (P33261 whole entry): as the sequence (P33261 whole entry) above

[10] = Cytotoxicity against human THP1 cells by MTT assay; format: cell-based; conditions: THP-1 cells
Summary of the method: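 THP-1 cells differentiated to macrophages with PMA, viability read by colorimetric MTT. CC50 and NOAEL are the arithmetic mean of at least two independent determinations, each run in triplicate.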

[11] = Drug uptake in BALB/c mouse plasma at 20 mg/kg, po as 50% cyclodextrin formulation measured after 0.25 hrs by LC-MS method; format: ADME, organism-based; summary of the method: as §1
[12] = Drug uptake in BALB/c mouse plasma at 20 mg/kg, po as 50% cyclodextrin formulation measured after 0.5 hrs by LC-MS method; format: ADME, organism-based; summary of the method: as §1
[13] = Drug uptake in BALB/c mouse plasma at 20 mg/kg, po as 50% cyclodextrin formulation measured after 3 hrs by LC-MS method; format: ADME, organism-based; summary of the method: as §1
CYP2D6 = CYP2D6 (Homo sapiens, UniProt P10635); experiment: Inhibition of human CYP2D6 expressed in baculovirus-infected insect cells at 10 uM using Luciferin-ME EGE as substrate in presence of NADPH by P450-Glo luminescence assay relative to control; format: ADME; conditions: probe Luciferin-ME EGE; summary of the method: as §2
Sequence of CYP2D6 (P10635 whole entry): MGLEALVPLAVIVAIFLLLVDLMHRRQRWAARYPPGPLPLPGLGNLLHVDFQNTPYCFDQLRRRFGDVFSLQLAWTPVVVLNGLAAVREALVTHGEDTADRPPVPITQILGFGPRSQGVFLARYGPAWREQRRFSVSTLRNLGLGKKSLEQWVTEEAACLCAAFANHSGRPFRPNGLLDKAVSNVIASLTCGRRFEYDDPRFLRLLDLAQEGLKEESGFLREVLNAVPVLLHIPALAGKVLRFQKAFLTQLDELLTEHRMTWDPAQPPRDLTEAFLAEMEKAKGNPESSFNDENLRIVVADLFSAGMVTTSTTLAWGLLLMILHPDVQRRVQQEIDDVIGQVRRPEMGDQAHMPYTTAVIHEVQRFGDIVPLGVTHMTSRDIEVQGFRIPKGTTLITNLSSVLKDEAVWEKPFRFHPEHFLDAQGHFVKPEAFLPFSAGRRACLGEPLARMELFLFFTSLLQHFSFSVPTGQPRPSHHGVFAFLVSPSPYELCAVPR

CYP2C9 = CYP2C9 (Homo sapiens, UniProt P11712); experiment: Inhibition of human CYP2C9 expressed in baculovirus-infected insect cells at 10 uM using Luciferin-H as substrate in presence of NADPH by P450-Glo luminescence assay relative to control; conditions: probe Luciferin-H
Sequence of CYP2C9 (P11712 whole entry): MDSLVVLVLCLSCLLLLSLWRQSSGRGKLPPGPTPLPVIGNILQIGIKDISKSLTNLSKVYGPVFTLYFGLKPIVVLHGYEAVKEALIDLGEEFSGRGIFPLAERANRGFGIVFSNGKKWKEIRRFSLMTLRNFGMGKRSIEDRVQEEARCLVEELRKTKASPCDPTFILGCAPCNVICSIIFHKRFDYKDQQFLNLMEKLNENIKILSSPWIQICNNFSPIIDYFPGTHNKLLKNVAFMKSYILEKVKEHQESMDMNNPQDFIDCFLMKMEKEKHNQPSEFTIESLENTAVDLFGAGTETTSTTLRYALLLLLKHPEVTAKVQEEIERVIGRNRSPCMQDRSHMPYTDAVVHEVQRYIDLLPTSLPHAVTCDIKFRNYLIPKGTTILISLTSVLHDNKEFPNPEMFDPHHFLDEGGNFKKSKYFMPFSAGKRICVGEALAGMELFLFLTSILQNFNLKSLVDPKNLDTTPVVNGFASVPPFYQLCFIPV

[14] = Drug uptake in BALB/c mouse plasma at 1 mg/kg, iv measured after 30 mins by LC-MS method; format: ADME, organism-based; summary of the method: as §1

concentration at 0.75 h [1]: 164 nM
concentration at 0.25 h [2]: 48 nM
half-life [3]: 12.6 min
concentration at 1 h [5]: 69 nM
inhibition at 10 µM (CYP2C19): 49.2%
solubility at 18 h [6]: 600 µM (≈ 189 µg/mL)
concentration at 0.75 h [7]: 23 nM
inhibition at 10 µM (CYP3A4): 12.4%
concentration at 24 h [9]: 5 nM
pIC50 (Cytochrome P450 2C19): 5.11
concentration at 0.25 h [11]: 1100 nM
concentration at 0.5 h [12]: 563 nM
concentration at 3 h [13]: 10 nM
inhibition at 10 µM (CYP2D6): 58.8%
inhibition at 10 µM (CYP2C9): 19%
concentration at 0.5 h [14]: 55 nM
SMILES: COc1cccc(/C=C/C(=O)c2cc(OC)c(OC)cc2O)c1
GI50 [4]: 10.8 µM
inhibition at 10 µM (Trypanosoma cruzi): 46%
pIC50 [8]: 4.84
CC50 [10]: 51 µM

Reference: ChEMBL document CHEMBL3997782, “Methoxylated 2'-hydroxychalcones as antiparasitic hit compounds” (Eur J Med Chem, 2017)
